Laboratory results as given in ChEMBL document CHEMBL3351902, “Design and synthesis of novel spin-labeled camptothecin derivatives as potent cytotoxic agents” (Bioorg Med Chem, 2014).

Key:
Type in all cases: functional, cell-based
[1] = Cytotoxicity against human KBVIN cells after 72 hrs by SRB assay
Method in brief: (§1)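 Cells grown in RPMI-1640 with 2 mM L-glutamine, 25 mM HEPES, 10% heat-inactivated FBS, penicillin/streptomycin and amphotericin B, 5% CO2. Seeded at 4.0–7.5 × 10^3 cells/well into medium containing graded sample concentrations, 72 h at 37 °C. Fixed with 10% TCA for 30 min, stained 0.04% SRB for 30 min, dye solubilized in 10 mM Tris base, absorbance at 515 nm. Triplicate runs with duplicate samples, mean IC50 ± SD.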

KB = assay: Cytotoxicity against human KB cells after 72 hrs by SRB assay
A549 = assay: Cytotoxicity against human A549 cells after 72 hrs by SRB assay
MDA-MB-231 = assay: Cytotoxicity against human MDA-MB-231 cells after 72 hrs by SRB assay; method in brief: as §1

Row | SMILES | IC50 ([1]; kbvin) [nM] | IC50 (KB) [nM] | IC50 (A549) [nM] | IC50 (MDA-MB-231) [nM] | IC50 ([1]; Homo sapiens, KBVIN, 72 h) [nM]
1 | CC[C@@]1(OC(=O)CN/C(CCOCC2CC(C)(C)N([O])C(C)(C)C2)=N/S(=O)(=O)c2ccc(C)cc2)C(=O)OCc2c1cc1n(c2=O)Cc2cc3ccccc3nc2-1 | 84 | 80 | 62 | 91 | –
2 | CC[C@@]1(OC(=O)CN/C(CCOC2CC(C)(C)N([O])C(C)(C)C2)=N/S(=O)(=O)CC)C(=O)OCc2c1cc1n(c2=O)Cc2cc3ccccc3nc2-1 | 57 | 59 | 55 | 80 | –
3 | CC[C@@]1(OC(=O)CN/C(CCOC2CC(C)(C)N([O])C(C)(C)C2)=N/S(=O)(=O)c2ccc(F)cc2)C(=O)OCc2c1cc1n(c2=O)Cc2cc3ccccc3nc2-1 | 100 | 120 | 86 | 270 | –
4 | CC[C@@]1(OC(=O)CN/C(CCOC2CC(C)(C)N([O])C(C)(C)C2)=N/S(=O)(=O)c2ccc(Cl)cc2)C(=O)OCc2c1cc1n(c2=O)Cc2cc3ccccc3nc2-1 | 84 | 73 | 63 | 190 | –
5 | CC[C@@]1(OC(=O)CN/C(CCOC2CC(C)(C)N([O])C(C)(C)C2)=N/S(=O)(=O)c2ccc(OC)cc2)C(=O)OCc2c1cc1n(c2=O)Cc2cc3ccccc3nc2-1 | 96 | 110 | 81 | 270 | –
6 | CC[C@@]1(OC(=O)CN/C(CCOC2CC(C)(C)N([O])C(C)(C)C2)=N/S(=O)(=O)c2ccc(C)cc2)C(=O)OCc2c1cc1n(c2=O)Cc2cc3ccccc3nc2-1 | 110 | 210 | 76 | 450 | –
7 | CC[C@@]1(O)C(=O)OCc2c1cc1n(c2=O)Cc2cc3c(CN(C)C)c(O)ccc3nc2-1 [TOPOTECAN] | – | – | – | – | 400
8 | CC[C@@]1(OC(=O)[C@@H](C)N/C(CCOC2CC(C)(C)N([O])C(C)(C)C2)=N/S(=O)(=O)c2ccc(C)cc2)C(=O)OCc2c1cc1n(c2=O)Cc2cc3ccccc3nc2-1 | 250 | 560 | 450 | 530 | –
9 | CC[C@@]1(OC(=O)CN/C(CCOC2CC(C)(C)N([O])C(C)(C)C2)=N/S(=O)(=O)c2ccc([N+](=O)[O-])cc2)C(=O)OCc2c1cc1n(c2=O)Cc2cc3ccccc3nc2-1 | 72 | 59 | 58 | 100 | –
10 | CC[C@@]1(OC(=O)CN/C(CCOC2CC(C)(C)N([O])C(C)(C)C2)=N/S(=O)(=O)c2cccs2)C(=O)OCc2c1cc1n(c2=O)Cc2cc3ccccc3nc2-1 | 83 | 63 | 63 | 110 | –
11 | CC[C@@]1(OC(=O)CN/C(CCOCC2=CC(C)(C)N([O])C2(C)C)=N/S(=O)(=O)c2ccc(F)cc2)C(=O)OCc2c1cc1n(c2=O)Cc2cc3ccccc3nc2-1 | 95 | 120 | 77 | 140 | –
12 | CC[C@@]1(OC(=O)CN/C(CCOCC2=CC(C)(C)N([O])C2(C)C)=N/S(=O)(=O)c2ccc(OC)cc2)C(=O)OCc2c1cc1n(c2=O)Cc2cc3ccccc3nc2-1 | 150 | 130 | 90 | 180 | –
13 | CC[C@@]1(OC(=O)CN/C(CCOCC2=CC(C)(C)N([O])C2(C)C)=N/S(C)(=O)=O)C(=O)OCc2c1cc1n(c2=O)Cc2cc3ccccc3nc2-1 | 83.4 | 82.3 | 62.9 | 103 | –
14 | CC[C@@]1(OC(=O)CN/C(CCOC2CC(C)(C)N([O])C(C)(C)C2)=N/S(=O)(=O)c2ccc3ccccc3c2)C(=O)OCc2c1cc1n(c2=O)Cc2cc3ccccc3nc2-1 | 330 | 580 | 480 | 610 | –
15 | CC[C@@]1(OC(=O)CN/C(CCOCC2=CC(C)(C)N([O])C2(C)C)=N/S(=O)(=O)c2ccc(C)cc2)C(=O)OCc2c1cc1n(c2=O)Cc2cc3ccccc3nc2-1 | 94 | 91 | 74 | 120 | –
16 | CC[C@@]1(OC(=O)[C@@H](Cc2ccccc2)N/C(CCOC2CC(C)(C)N([O])C(C)(C)C2)=N/S(=O)(=O)c2ccc(C)cc2)C(=O)OCc2c1cc1n(c2=O)Cc2cc3ccccc3nc2-1 | 100 | 310 | 170 | 500 | –
17 | CCC(C)[C@@H](N/C(CCOC1CC(C)(C)N([O])C(C)(C)C1)=N/S(=O)(=O)c1ccc(C)cc1)C(=O)O[C@]1(CC)C(=O)OCc2c1cc1n(c2=O)Cc2cc3ccccc3nc2-1 (stereo partly specified) | > 1000 | > 1000 | > 1000 | > 1000 | –
18 | CCCCS(=O)(=O)/N=C(\CCOC1CC(C)(C)N([O])C(C)(C)C1)NCC(=O)O[C@]1(CC)C(=O)OCc2c1cc1n(c2=O)Cc2cc3ccccc3nc2-1 | 95 | 75 | 62 | 230 | –
19 | CC[C@@]1(OC(=O)[C@@H](CC(C)C)N/C(CCOC2CC(C)(C)N([O])C(C)(C)C2)=N/S(=O)(=O)c2ccc(C)cc2)C(=O)OCc2c1cc1n(c2=O)Cc2cc3ccccc3nc2-1 | 740 | 700 | 610 | 840 | –
20 | CC[C@@]1(OC(=O)CN/C(CCOC2CC(C)(C)N([O])C(C)(C)C2)=N/S(C)(=O)=O)C(=O)OCc2c1cc1n(c2=O)Cc2cc3ccccc3nc2-1 | 90 | 71 | 59 | 110 | –
21 | CC[C@@]1(OC(=O)[C@H](N/C(CCOC2CC(C)(C)N([O])C(C)(C)C2)=N/S(=O)(=O)c2ccc(C)cc2)C(C)C)C(=O)OCc2c1cc1n(c2=O)Cc2cc3ccccc3nc2-1 | > 1000 | > 1000 | > 1000 | > 1000 | –
